Test results taken from ChEMBL document CHEMBL4190262, “Tuning of β-glucosidase and α-galactosidase inhibition by generation and in situ screening of a library of pyrrolidine-triazole hybrid molecules” (Eur J Med Chem, 2017).
Active and inactive are the calls of the source. The calls are words filed in the database; no cut-off is given here.

Key:
Prunus dulcis = assay: Inhibition of almond beta-glucosidase at 1 mM using p-nitrophenyl glycopyranoside preincubated for 5 mins followed by substrate addition measured after 20 mins by visible absorption spectroscopic method relative to control
Method in brief: (§1)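 Test compound at 1 mM in well. Mix: 0.01–0.5 units/mL enzyme plus 10 mM p-nitrophenyl glycopyranoside (aqueous solution), buffered to the enzyme's optimal pH. Enzyme and inhibitor preincubated 5 min at rt. Substrate then added and incubated 20 min at 37 °C. Stopped with sodium borate (pH 9.8). p-Nitrophenolate read at 405 nm. Duplicates averaged.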

[1] = target: T1, Beta-galactosidase (Aspergillus oryzae) (UniProt B7VU80); assay: Inhibition of Aspergillus oryzae beta-galactosidase at 1 mM using p-nitrophenyl glycopyranoside preincubated for 5 mins followed by substrate addition measured after 20 mins by visible absorption spectroscopic method relative to control; method in brief: as §1
T1 sequence (whole entry): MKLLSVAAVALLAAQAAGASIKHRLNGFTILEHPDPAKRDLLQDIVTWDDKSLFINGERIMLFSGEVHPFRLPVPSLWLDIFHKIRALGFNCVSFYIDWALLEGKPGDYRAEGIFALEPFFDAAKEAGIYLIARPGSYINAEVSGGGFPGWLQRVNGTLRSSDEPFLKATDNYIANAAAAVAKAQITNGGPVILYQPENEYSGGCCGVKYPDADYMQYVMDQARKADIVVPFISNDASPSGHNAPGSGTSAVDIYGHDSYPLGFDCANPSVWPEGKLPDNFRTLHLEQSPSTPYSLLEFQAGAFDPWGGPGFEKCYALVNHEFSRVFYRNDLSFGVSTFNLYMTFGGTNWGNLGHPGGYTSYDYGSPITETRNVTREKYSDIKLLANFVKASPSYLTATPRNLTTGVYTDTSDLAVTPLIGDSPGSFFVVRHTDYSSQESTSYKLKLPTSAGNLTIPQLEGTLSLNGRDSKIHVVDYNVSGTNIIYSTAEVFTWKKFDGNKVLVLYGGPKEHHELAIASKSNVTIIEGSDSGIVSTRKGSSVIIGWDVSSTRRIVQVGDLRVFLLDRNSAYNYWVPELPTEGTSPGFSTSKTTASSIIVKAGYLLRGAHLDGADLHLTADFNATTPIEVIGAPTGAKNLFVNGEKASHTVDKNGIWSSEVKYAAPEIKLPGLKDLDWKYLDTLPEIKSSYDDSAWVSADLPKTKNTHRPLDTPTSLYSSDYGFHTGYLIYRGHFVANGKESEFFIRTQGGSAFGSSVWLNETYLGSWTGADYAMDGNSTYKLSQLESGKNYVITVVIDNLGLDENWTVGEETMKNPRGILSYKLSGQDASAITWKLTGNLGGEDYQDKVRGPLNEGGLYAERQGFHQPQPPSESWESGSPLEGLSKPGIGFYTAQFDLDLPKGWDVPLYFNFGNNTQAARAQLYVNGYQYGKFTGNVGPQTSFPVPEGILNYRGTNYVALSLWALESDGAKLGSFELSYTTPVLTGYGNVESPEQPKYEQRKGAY

Canavalia ensiformis = assay: Inhibition of jack bean beta-N-acetylglucosaminidase at 1 mM using p-nitrophenyl glycopyranoside preincubated for 5 mins followed by substrate addition measured after 20 mins by visible absorption spectroscopic method relative to control; method in brief: as §1
Aspergillus niger = assay: Inhibition of Aspergillus niger amyloglucosidase at 1 mM using p-nitrophenyl glycopyranoside preincubated for 5 mins followed by substrate addition measured after 20 mins by visible absorption spectroscopic method relative to control; method in brief: as §1
[2] = target: Alpha-galactosidase (Coffea arabica) (UniProt Q42656); assay: Inhibition of coffee beans alpha-galactosidase at 1 mM using p-nitrophenyl glycopyranoside preincubated for 5 mins followed by substrate addition measured after 20 mins by visible absorption spectroscopic method relative to control; method in brief: as §1
Chain of Alpha-galactosidase (Coffea arabica) (Q42656 16-378 limits assumed): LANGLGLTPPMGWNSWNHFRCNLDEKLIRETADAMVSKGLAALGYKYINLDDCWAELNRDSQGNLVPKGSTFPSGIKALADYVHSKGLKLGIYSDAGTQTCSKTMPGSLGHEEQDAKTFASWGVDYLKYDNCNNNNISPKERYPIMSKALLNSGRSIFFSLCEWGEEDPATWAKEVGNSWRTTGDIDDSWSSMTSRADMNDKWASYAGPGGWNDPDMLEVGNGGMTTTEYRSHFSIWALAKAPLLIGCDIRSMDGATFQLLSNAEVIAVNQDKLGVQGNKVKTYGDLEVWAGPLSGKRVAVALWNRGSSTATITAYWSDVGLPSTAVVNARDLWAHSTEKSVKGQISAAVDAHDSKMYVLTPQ

Bos taurus = species: Bos taurus; assay: Inhibition of bovine kidney alpha-L-fucosidase at 1 mM using p-nitrophenyl glycopyranoside preincubated for 5 mins followed by substrate addition measured after 20 mins by visible absorption spectroscopic method relative to control; method in brief: as §1
[3] = target: T2, Alpha-mannosidase (Canavalia ensiformis) (UniProt C0HJB3); assay: Inhibition of jack bean alpha-mannosidase at 1 mM using p-nitrophenyl glycopyranoside preincubated for 5 mins followed by substrate addition measured after 20 mins by visible absorption spectroscopic method relative to control; method in brief: as §1
T2 sequence (whole entry): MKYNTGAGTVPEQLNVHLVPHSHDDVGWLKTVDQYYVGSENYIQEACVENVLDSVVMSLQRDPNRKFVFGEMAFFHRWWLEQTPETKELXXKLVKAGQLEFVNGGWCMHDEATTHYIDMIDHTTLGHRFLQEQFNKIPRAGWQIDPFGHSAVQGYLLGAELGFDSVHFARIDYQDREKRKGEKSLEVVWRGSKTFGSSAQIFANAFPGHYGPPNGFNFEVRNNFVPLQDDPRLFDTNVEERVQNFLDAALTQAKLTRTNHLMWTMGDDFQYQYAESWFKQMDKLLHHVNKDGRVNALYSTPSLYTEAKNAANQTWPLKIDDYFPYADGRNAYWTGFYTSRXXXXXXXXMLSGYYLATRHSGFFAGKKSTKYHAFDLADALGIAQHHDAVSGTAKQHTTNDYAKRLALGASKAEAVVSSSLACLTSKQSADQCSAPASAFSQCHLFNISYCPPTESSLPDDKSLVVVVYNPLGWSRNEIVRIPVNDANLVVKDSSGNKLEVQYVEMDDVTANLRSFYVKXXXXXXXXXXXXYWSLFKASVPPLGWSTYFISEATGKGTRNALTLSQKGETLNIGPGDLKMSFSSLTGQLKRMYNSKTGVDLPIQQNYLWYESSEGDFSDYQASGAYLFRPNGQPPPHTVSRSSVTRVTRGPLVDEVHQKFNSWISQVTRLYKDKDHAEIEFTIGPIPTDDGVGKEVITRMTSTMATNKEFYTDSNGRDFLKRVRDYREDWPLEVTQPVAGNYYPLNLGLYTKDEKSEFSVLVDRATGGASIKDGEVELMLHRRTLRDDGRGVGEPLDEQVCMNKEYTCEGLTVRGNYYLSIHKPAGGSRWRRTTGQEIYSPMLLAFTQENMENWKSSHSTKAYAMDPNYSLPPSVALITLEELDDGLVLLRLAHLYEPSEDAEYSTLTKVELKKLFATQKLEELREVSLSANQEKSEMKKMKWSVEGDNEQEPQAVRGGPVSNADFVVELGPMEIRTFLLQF

Saccharomyces cerevisiae = assay: Inhibition of yeast alpha glucosidase at 1 mM using p-nitrophenyl glycopyranoside preincubated for 5 mins followed by substrate addition measured after 20 mins by visible absorption spectroscopic method relative to control; method in brief: as §1
Oryza sativa = assay: Inhibition of rice alpha-glucosidase at 1 mM using p-nitrophenyl glycopyranoside preincubated for 5 mins followed by substrate addition measured after 20 mins by visible absorption spectroscopic method relative to control; method in brief: as §1
[4] = target: Beta-galactosidase (Escherichia coli) (UniProt Q8VNN2); assay: Inhibition of Escherichia coli beta-galactosidase at 1 mM using p-nitrophenyl glycopyranoside preincubated for 5 mins followed by substrate addition measured after 20 mins by visible absorption spectroscopic method relative to control; method in brief: as §1
Chain of Beta-galactosidase (Escherichia coli) (Q8VNN2 whole entry, looked up): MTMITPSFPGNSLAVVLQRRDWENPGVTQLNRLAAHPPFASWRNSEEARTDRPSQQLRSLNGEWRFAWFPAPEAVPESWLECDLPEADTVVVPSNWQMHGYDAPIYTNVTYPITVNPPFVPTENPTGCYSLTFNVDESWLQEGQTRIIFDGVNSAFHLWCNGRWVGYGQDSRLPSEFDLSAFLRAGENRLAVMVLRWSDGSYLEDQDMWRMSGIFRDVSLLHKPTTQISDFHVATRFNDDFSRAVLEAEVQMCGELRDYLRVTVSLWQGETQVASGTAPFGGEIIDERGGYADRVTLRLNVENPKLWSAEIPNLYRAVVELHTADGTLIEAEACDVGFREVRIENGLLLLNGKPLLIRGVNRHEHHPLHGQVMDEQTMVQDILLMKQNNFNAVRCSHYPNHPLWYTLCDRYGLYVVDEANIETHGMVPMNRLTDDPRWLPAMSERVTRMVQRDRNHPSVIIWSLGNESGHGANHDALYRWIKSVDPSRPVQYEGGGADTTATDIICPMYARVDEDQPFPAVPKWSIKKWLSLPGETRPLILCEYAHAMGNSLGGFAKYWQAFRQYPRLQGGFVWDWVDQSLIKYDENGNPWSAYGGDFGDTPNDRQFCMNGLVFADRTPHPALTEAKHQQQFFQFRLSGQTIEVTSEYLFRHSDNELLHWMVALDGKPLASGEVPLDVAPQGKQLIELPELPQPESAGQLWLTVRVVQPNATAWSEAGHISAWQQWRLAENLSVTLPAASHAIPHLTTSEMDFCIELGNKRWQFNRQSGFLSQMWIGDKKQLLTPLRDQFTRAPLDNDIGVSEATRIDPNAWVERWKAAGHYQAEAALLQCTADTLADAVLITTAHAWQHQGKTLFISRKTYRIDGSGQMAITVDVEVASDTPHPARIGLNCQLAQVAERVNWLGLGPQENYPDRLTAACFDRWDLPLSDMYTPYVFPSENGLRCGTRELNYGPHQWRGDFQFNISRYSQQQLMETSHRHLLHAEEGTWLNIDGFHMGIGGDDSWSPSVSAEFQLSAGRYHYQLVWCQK

Cornu aspersum = assay: Inhibition of snail beta-mannosidase at 1 mM using p-nitrophenyl glycopyranoside preincubated for 5 mins followed by substrate addition measured after 20 mins by visible absorption spectroscopic method relative to control; method in brief: as §1
[5] = Inhibition of bovine kidney alpha-L-fucosidase using p-nitrophenyl glycopyranoside preincubated for 5 mins followed by substrate addition measured after 20 mins by visible absorption spectroscopic method; set-up: species or system Bos taurus

inhibition (Prunus dulcis): inactive
inhibition [1]: inactive
inhibition (Canavalia ensiformis): inactive
inhibition (Aspergillus niger): inactive
inhibition [2]: inactive
inhibition (Bos taurus): 84%
inhibition [3]: inactive
inhibition (Saccharomyces cerevisiae): inactive
inhibition (Oryza sativa): inactive
inhibition [4]: inactive
inhibition (Cornu aspersum): inactive
IC50 [5]: 168 µM
Compound: O[C@@H]1[C@H](O)CN[C@@H]1c1cn(Cc2ccccc2)nn1
